From ChEMBL document CHEMBL1135971, “(2S,1'S,2'S,3'R)-2-(2'-carboxy-3'-methylcyclopropyl) glycine is a potent and selective metabotropic group 2 receptor agonist with anxiolytic properties” (2002) come the findings set out here.

Molecules are shown by their SMILES.

Assay [1] deals with Metabotropic glutamate receptor 7 (Homo sapiens) (UniProt Q14831). Put plainly: (§1) Inhibition of c-AMP by human Metabotropic glutamate receptor 7 (mGluR7) expressed in non-neuronal cells. The class given is cell-based. Put shortly: (§2)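 Clonal nonneuronal cell lines expressing each mGlu subtype, washed in PBS with 3 mM glucose and 500 μM IBMX, preincubated 30 min at 37 °C. Compound added with forskolin (15 μM final), 20 min at 37 °C. Stopped with 6 mM EDTA and boiling. cAMP measured by [3H]cAMP SPA, with protein per well by Bradford assay. Read-out: EC50 for inhibition of forskolin-stimulated cAMP.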
Metabotropic glutamate receptor 7 (Homo sapiens), sequence (Q14831 whole entry): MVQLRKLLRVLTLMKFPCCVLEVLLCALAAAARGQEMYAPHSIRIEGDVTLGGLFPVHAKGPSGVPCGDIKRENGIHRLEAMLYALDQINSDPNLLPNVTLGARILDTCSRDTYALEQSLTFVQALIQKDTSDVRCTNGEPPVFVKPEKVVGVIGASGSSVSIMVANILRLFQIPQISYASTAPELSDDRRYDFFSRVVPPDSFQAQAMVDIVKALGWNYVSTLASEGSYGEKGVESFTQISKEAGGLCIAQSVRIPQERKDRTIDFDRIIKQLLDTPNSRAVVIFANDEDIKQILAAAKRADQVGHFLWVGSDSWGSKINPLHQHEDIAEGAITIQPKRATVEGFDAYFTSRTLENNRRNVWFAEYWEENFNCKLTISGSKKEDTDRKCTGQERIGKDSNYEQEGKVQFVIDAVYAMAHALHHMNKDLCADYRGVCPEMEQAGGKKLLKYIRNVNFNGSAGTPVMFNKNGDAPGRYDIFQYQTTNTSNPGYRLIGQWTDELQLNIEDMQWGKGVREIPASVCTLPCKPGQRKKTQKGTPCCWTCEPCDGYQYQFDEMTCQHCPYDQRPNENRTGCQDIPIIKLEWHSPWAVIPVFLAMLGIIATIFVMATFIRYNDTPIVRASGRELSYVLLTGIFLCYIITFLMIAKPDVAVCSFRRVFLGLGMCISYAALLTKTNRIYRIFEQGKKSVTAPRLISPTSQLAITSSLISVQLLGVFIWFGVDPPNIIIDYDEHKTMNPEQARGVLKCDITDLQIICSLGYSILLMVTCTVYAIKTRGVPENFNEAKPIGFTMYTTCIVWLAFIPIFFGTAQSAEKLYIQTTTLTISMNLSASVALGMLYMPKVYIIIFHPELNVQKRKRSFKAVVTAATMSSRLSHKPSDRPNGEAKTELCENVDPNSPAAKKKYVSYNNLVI

Assay [2] concerns the target Metabotropic glutamate receptor 8 (Homo sapiens) (UniProt O00222). As to the kind of experiment: Inhibition of c-AMP by human Metabotropic glutamate receptor 8 (mGluR8) expressed in non-neuronal cells. The class given is cell-based. Put shortly: as §2
The target of assay [3] is Metabotropic glutamate receptor 3 (Homo sapiens) (UniProt Q14832). As to the kind of experiment: (§3) Inhibition of c-AMP by human Metabotropic glutamate receptor 3 (mGluR3) expressed in non-neuronal cells. The assay is classed as cell-based. Put shortly:
as §2

Assay [4] concerns the target Metabotropic glutamate receptor 4 (Homo sapiens) (UniProt Q14833). Put plainly: (§4) Inhibition of c-AMP by human Metabotropic glutamate receptor 4 (mGluR4) expressed in non-neuronal cells. The assay is classed as cell-based. Summed up:
as §2

The target of assay [5] is Metabotropic glutamate receptor 5 (Homo sapiens) (UniProt P41594). As to the kind of experiment: Phosphoinositide hydrolysis by human Metabotropic glutamate receptor 5 (mGluR5) expressed in non neuronal cells. The assay is classed as cell-based. Summed up:
(§5)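 Transfected nonneuronal cells seeded at 2.5 × 10^5 per well in glutamine-free medium for 24 h, then labeled with [3H]myo-inositol (4 µCi/mL) for 20 h. Washed in buffer with 10 mM HEPES, inositol and LiCl. Compound added and incubated 60 min at 37 °C. [3H]inositol monophosphate separated by anion exchange and counted by scintillation. Read-out: EC50 for PI hydrolysis.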

Assay [6] deals with Metabotropic glutamate receptor 6 (Homo sapiens) (UniProt O15303). As to the kind of experiment: (§6) Inhibition of c-AMP by human Metabotropic glutamate receptor 6 (mGluR6) expressed in non-neuronal cells. The class given is cell-based. Put shortly:
as §2

Assay [7] concerns the target Metabotropic glutamate receptor 2 (Homo sapiens) (UniProt Q14416). Put plainly: Inhibition of c-AMP by human Metabotropic glutamate receptor 2 (mGluR2) expressed in non-neuronal cells. The assay is classed as cell-based. Put shortly:
as §2

In assay [8] the test system is Rattus norvegicus. Put plainly: Mean effective dose that significantly blocked fear-potentiated startle(oral administration). Particulars: read-out: MED.
The target in assay [9] is Metabotropic glutamate receptor 5 (Homo sapiens) (UniProt P41594). As to the kind of experiment: Phosphoinositide hydrolysis by Metabotropic glutamate receptor 5 (mGluR5) expressed in non neuronal cells. The class given is cell-based. Put shortly: as §5
Metabotropic glutamate receptor 5 (Homo sapiens), sequence (P41594 21-1212 limits assumed): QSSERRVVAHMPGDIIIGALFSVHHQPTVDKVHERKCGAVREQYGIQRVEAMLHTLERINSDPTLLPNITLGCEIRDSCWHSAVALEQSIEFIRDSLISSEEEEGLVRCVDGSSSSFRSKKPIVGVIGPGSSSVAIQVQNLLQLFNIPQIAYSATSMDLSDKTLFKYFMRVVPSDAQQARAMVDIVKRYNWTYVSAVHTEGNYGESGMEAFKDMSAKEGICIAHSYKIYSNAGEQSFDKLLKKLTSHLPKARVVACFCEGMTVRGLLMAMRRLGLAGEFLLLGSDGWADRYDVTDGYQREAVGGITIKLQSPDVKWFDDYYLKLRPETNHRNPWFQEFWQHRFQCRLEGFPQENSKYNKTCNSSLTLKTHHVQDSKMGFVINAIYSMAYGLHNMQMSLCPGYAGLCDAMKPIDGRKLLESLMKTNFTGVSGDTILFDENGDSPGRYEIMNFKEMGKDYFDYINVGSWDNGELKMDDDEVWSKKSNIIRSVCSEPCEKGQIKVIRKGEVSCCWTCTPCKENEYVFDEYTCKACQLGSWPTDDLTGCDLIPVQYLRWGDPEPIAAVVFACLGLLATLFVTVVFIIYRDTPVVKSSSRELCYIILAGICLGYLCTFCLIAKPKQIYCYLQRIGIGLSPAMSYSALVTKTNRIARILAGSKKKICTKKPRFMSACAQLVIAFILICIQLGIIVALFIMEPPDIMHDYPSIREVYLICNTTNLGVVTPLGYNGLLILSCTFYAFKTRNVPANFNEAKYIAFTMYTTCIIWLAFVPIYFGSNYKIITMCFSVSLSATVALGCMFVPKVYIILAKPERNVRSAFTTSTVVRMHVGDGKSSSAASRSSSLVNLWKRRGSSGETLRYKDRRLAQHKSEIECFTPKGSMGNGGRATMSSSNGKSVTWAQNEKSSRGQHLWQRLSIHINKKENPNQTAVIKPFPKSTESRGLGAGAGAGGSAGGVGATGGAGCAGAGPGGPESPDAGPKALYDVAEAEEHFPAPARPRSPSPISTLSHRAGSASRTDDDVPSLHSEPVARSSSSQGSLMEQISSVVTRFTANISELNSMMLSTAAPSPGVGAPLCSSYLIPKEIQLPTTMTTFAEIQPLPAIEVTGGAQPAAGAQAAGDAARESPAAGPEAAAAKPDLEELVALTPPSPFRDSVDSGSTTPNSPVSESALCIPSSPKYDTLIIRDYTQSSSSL
The target in assay [10] is Metabotropic glutamate receptor 7 (Rattus norvegicus) (UniProt P35400). Put plainly: Inhibition of c-AMP by rat Metabotropic glutamate receptor 7 mGluR7) expressed in non-neuronal cells.
Metabotropic glutamate receptor 7 (Rattus norvegicus), sequence (P35400 whole entry, looked up): as the sequence (Q14831 whole entry) above, with R5G, A27V, N454H, S488T, A520S, D578N counted along it
Assay [11] concerns the target Metabotropic glutamate receptor 7 (Homo sapiens) (UniProt Q14831). The assay is described as §1. The assay is classed as cell-based. Put shortly:
(§7)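 Clonal nonneuronal cell lines transfected with each mGlu receptor. Cells washed in Dulbecco's PBS with 3 mM glucose and 500 μM IBMX, preincubated 30 min at 37 °C, then washed. Compound added with forskolin (15 μM final) and incubated 20 min at 37 °C. Stopped with 6 mM EDTA plus boiling, cAMP measured by [3H]cAMP SPA and normalised to Bradford protein. EC50 for inhibition of forskolin-stimulated cAMP.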
The source holds these as a separate data set.

Assay [12] concerns the target Metabotropic glutamate receptor 4 (Homo sapiens) (UniProt Q14833). The description is as §4. The assay is classed as cell-based. Summed up: as §7
The source holds these as a separate data set.

Assay [13] addresses Metabotropic glutamate receptor 6 (Homo sapiens) (UniProt O15303). The description is as §6. The class given is cell-based. Put shortly:
as §7
This is another data set of the same source.

Assay [14] addresses Metabotropic glutamate receptor 3 (Homo sapiens) (UniProt Q14832). The assay is described as §3. The class given is cell-based. Summed up: as §7
This is another data set of the same source.

Metabotropic glutamate receptor 3 (Homo sapiens), sequence (Q14832 23-879 limits assumed): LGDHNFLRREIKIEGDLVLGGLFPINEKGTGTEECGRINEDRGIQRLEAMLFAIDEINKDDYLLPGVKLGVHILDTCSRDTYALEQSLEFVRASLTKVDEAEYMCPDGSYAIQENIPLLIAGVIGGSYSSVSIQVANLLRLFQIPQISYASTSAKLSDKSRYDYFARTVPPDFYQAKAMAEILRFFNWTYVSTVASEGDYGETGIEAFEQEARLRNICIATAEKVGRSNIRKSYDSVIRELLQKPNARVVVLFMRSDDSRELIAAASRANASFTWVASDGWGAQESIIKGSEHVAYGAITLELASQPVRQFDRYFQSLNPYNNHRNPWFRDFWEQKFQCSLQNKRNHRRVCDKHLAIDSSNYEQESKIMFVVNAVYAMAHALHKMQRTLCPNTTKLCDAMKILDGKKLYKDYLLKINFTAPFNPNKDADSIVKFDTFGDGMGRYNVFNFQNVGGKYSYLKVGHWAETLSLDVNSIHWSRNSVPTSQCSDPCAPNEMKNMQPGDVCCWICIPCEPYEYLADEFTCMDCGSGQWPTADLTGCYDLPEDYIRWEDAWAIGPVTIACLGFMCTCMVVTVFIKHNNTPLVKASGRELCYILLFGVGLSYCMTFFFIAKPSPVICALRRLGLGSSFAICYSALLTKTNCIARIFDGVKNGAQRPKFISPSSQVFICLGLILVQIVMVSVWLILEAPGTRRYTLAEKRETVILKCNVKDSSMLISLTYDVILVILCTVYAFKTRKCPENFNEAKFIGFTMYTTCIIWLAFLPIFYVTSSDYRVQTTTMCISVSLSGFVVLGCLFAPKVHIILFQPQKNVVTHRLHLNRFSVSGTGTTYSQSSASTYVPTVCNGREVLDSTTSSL
Metabotropic glutamate receptor 8 (Homo sapiens), sequence (O00222 whole entry): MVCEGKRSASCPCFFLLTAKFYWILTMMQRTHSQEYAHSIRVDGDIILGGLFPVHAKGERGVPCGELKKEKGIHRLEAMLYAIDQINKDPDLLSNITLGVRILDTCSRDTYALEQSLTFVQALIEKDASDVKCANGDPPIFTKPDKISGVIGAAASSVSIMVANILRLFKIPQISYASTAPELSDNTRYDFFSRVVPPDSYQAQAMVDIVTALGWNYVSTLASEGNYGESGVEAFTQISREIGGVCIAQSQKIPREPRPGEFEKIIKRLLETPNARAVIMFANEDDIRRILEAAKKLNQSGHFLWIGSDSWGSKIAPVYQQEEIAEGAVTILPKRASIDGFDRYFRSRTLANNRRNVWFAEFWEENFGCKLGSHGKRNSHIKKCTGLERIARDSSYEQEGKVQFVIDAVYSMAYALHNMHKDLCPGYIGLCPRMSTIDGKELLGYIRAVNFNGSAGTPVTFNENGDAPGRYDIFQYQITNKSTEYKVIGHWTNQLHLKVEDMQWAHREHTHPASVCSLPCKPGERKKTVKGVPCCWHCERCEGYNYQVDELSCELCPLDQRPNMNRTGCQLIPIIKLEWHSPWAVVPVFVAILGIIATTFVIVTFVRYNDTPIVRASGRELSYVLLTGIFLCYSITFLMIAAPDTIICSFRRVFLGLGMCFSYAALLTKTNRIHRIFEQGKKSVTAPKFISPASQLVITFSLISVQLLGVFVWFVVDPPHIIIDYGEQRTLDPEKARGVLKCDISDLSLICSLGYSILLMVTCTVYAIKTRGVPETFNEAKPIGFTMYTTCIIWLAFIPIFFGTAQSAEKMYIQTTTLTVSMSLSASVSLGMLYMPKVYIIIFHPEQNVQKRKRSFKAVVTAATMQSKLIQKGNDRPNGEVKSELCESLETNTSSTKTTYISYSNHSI
Metabotropic glutamate receptor 2 (Homo sapiens), sequence (Q14416 19-872 limits assumed): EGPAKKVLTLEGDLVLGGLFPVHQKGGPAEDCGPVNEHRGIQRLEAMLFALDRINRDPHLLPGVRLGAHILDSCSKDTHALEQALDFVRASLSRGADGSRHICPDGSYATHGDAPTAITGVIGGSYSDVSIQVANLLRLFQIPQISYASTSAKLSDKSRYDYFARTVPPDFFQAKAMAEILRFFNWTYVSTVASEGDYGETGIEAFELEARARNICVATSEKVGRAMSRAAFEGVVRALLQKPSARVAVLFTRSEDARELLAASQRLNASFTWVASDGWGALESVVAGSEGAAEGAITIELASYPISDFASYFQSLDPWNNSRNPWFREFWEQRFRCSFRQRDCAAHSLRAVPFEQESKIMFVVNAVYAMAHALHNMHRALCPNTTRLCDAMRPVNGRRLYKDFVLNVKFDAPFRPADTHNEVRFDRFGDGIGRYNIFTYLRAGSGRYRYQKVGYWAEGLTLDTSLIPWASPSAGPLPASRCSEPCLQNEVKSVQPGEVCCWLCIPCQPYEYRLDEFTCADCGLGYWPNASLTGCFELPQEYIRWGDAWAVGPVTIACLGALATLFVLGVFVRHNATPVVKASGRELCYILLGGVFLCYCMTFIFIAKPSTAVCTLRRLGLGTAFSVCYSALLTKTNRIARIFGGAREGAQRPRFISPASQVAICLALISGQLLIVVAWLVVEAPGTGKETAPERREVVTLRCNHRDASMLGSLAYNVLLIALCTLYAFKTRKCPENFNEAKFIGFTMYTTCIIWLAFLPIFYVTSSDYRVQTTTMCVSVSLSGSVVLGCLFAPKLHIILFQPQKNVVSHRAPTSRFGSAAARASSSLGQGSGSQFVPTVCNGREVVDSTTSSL

Take `N[C@@]1(C(=O)O)CC[C@H]2[C@H](C(=O)O)[C@H]21` [EGLUMETAD]: the Activity is above 100 µM in [1]; 11.5 µM in assay [2]; 21 nM in [3]; above 100 µM in [4]; above 100 µM in [5]; 3000 nM in [6]. Moreover, the Activity in assay [7] worked out at 7.9 nM. Also, the minimal effective dose in assay [8] was determined as 3 mg/kg.

Turning to `C[C@H]1[C@H](C(=O)O)[C@H]1[C@H](N)C(=O)O`, the Activity in assay [1] was above 100 µM; in assay [2], 1.32 µM; in [3], 38 nM; in assay [4], above 100 µM; in assay [5], above 100 µM; in assay [6] it was 1200 nM. For the same compound, the Activity in assay [7] was 8 nM. In addition, the minimal effective dose in assay [8] stood at 0.0003 mg/kg.

With `N[C@H](C(=O)O)[C@H]1C[C@@H]1C(=O)O`, the Activity was determined as 47 µM in assay [1]; 0.4 µM in assay [2]; 600 nM in assay [3]; 17 µM in assay [5]; 600 nM in assay [6]; 300 nM in assay [7].

Consider `COC[C@@H]1[C@H](C(=O)O)[C@H]1[C@H](N)C(=O)O`, for which the Activity in assay [5] is above 100 µM; in assay [7] it was 300 nM.

With `COC[C@H]1[C@H](C(=O)O)[C@H]1[C@H](N)C(=O)O`, the values for the Activity in assay [9] and in assay [7] were above 100 µM and 100 nM, respectively.

For the compound `N[C@H](C(=O)O)C1[C@@H](C(=O)O)[C@@H]1C(=O)O` (stereo not given in full), the Activity came to 32 µM in assay [2]; 200 nM in [3]; 23 µM in assay [4]; 389 µM in [5]; 40000 nM in assay [6]; 300 nM in [7]. Besides, in assay [10], the Activity came out at 40 µM.

Turning to `N[C@@]1(C(=O)O)CC[C@@H]2[C@H]1[C@@]2(F)C(=O)O`, the Activity is above 100 µM in assay [1]; 89 nM in assay [3]; above 100 µM in assay [4]; above 100 µM in [5]; above 100 nM in [6]; 16.6 nM in assay [7].

Turning to `N[C@@]1(C(=O)O)CC[C@@H](C(=O)O)C1`, the Activity in assay [1] is 1000 µM; in [2] it was 45 µM; in assay [3], 860000 nM; in assay [4], 90 µM; in assay [5], 15 µM; in assay [6] it was 18000 nM. In [7], the Activity is 12000 nM.

For the compound `N[C@@]1(C(=O)O)CO[C@H]2[C@H](C(=O)O)[C@H]21`, the Activity is above 100 µM in assay [1]; 2 µM in [2]; 5 nM in [3]; 21 µM in assay [4]; above 100 µM in [5]; 400 nM in assay [6]. In assay [7], this compound displayed an Activity of 3 nM.

For the compound `N[C@@]1(C(=O)O)CC(=O)[C@@H]2[C@H]1[C@@]2(F)C(=O)O`, the Activity in [11] was above 100 µM; in [12], above 100 µM; in [5] it was above 100 µM; in assay [13] it was above 100 nM; in assay [14], 2.7 nM.

For `N[C@@H](CCC(=O)O)C(=O)O`, the Activity in assay [1] was 5400 µM; in [3], 9000 nM; in assay [4], 12 µM; in assay [5], 4 µM; in assay [6], 20000 nM.

With `N[C@@]1(C(=O)O)CS[C@H]2[C@H](C(=O)O)[C@H]21`, the Activity in assay [1] is above 100 µM; in assay [2], 7 µM; in assay [3] it was 8 nM; in assay [4], above 100 µM; in assay [5] it was above 100 µM; in assay [6], 2000 nM. This compound came in with an Activity in assay [7] of 4 nM.

Take `C[C@@H]1[C@H](C(=O)O)[C@H]1[C@H](N)C(=O)O`: the Activity in [2] was 2.8 µM; in [3], 2000 nM; in [5], above 100 µM; in assay [7] it was 188 nM.

For `N[C@]1(C(=O)O)[C@H]2[C@@H](C[C@@H]1F)[C@@H]2C(=O)O`, the Activity in [11] is above 100 µM; in [2], above 100 µM; in assay [12], above 100 µM; in assay [5], above 100 µM; in [13], above 100 nM; in assay [14], 45.4 nM.
